The record followed here is ChEMBL document CHEMBL4177578, “Synthesis, pharmacological activities and molecular docking studies of pyrazolyltriazoles as anti-bacterial and anti-inflammatory agents” (Bioorg Med Chem, 2017).

Format in all cases: functional
Test [1] relates to Salmonella paratyphi. As to the kind of experiment: Antimicrobial activity against Salmonella paratyphi incubated for 12 to 16 hrs followed by plating in nutrient agar by tube dilution method. To be noted: Salmonella enterica subsp. enterica serovar Paratyphi A. A digest of the protocol: (§1)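 After 12-16 h at 37 °C in tube dilution (500 to 1.9 µg/mL; 1 mL inoculum at OD 0.2), the culture from each tube was plated on nutrient agar. MBC is the concentration at which cells are completely killed.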

Test [2] concerns Salmonella typhi. Briefly: Antimicrobial activity against Salmonella typhi incubated for 12 to 16 hrs by tube dilution method. To be noted: Salmonella enterica subsp. enterica serovar Typhi. An outline of the steps: (§2)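 Broth tube dilution, two-fold serial dilutions from 500 to 1.9 µg/mL plus a drug-free control tube. Each tube inoculated with 1 mL culture at OD 0.2 (~McFarland standard), 37 °C for 12-16 h. Turbidity compared with the control tube. MIC is the lowest concentration giving complete growth inhibition.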

Test [3] deals with Micrococcus luteus. Briefly: Antimicrobial activity against Micrococcus luteus at 1 mg/ml incubated for 20 to 30 mins followed by incubation for 24 hrs at 37 degC by agar plate method. An outline of the steps:
(§3)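 Agar well diffusion on nutrient agar. Plates swabbed with 60 µL inoculum; 8 mm wells loaded with 100 µL of compound at 1.0 mg/mL. Held 20–30 min at 4 °C for diffusion, then 24 h at 37 °C. Inhibition zone diameter read in mm. Triplicate.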

For test [4], the system named is Salmonella paratyphi. Briefly: Antimicrobial activity against Salmonella paratyphi at 1 mg/ml incubated for 20 to 30 mins followed by incubation for 24 hrs at 37 degC by agar plate method. To be noted: Salmonella enterica subsp. enterica serovar Paratyphi A. An outline of the steps:
(§4)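 Agar well diffusion on nutrient agar. Plates swabbed with 60 µL inoculum, 8 mm wells loaded with 100 µL sample at 1.0 mg/mL, streptomycin standard and control in separate wells. Plates held 20–30 min at 4 °C for diffusion, then 24 h at 37 °C. Zone diameter read in mm; triplicate.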

The test system of test [5] is Salmonella typhi. As to the kind of experiment: Antimicrobial activity against Salmonella typhi at 1 mg/ml incubated for 20 to 30 mins followed by incubation for 24 hrs at 37 degC by agar plate method. To be noted: Salmonella enterica subsp. enterica serovar Typhi. A digest of the protocol:
as §4

The subject of a further test is Staphylococcus aureus. Briefly: Antimicrobial activity against Staphylococcus aureus at 1 mg/ml incubated for 20 to 30 mins followed by incubation for 24 hrs at 37 degC by agar plate method. An outline of the steps: as §3
The test system of test [6] is Salmonella typhi. As to the kind of experiment: Antimicrobial activity against Salmonella typhi incubated for 12 to 16 hrs followed by plating in nutrient agar by tube dilution method. To be noted: Salmonella enterica subsp. enterica serovar Typhi. A digest of the protocol:
as §1

The test system of test [7] is Micrococcus luteus. As to the kind of experiment: Antimicrobial activity against Micrococcus luteus incubated for 12 to 16 hrs by tube dilution method. An outline of the steps:
(§5)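 Tube dilution, serial from 500 to 1.9 µg/mL, plus drug-free control tube. Each tube inoculated with 1 mL culture at OD 0.2, incubated 37 °C for 12–16 h. MIC is the lowest concentration with no growth by turbidity. MBC is found by plating each tube on nutrient agar: the lowest concentration at which all cells are killed.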

Test [8] in a line: Anti-inflammatory activity at 50 ug/ml using bovine serum albumin and egg albumin proteins incubated at 37 degC for 20 mins and then heated to 95 degC for 20 mins by UV-visible Spectrophotometry based protein denaturation method. An outline of the steps:
(§6)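 Albumin (bovine serum or egg) at 1% in 50 mM sodium phosphate buffer pH 6.4. Mixture is 0.1 ml test sample (1 mg/ml) plus 0.2 ml albumin, made to 5 ml with buffer. Held 37 °C for 20 min, then 95 °C for 20 min. Cooled to room temperature, turbidity read at 660 nm. % inhibition = (Abs control − Abs sample)/Abs control × 100. Triplicate, averaged.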

In test [9] the test system is Salmonella paratyphi. As to the kind of experiment: Antimicrobial activity against Salmonella paratyphi incubated for 12 to 16 hrs by tube dilution method. To be noted: Salmonella enterica subsp. enterica serovar Paratyphi A. An outline of the steps:
as §2

Test [10] relates to Micrococcus luteus. Briefly: Antimicrobial activity against Micrococcus luteus incubated for 12 to 16 hrs followed by plating in nutrient agar by tube dilution method. A digest of the protocol: as §5
Test [11] in a line: Anti-inflammatory activity at 100 ug/ml using bovine serum albumin and egg albumin proteins incubated at 37 degC for 20 mins and then heated to 95 degC for 20 mins by UV-visible Spectrophotometry based protein denaturation method. A digest of the protocol: as §6
Test [12] in a line: Anti-inflammatory activity using bovine serum albumin and egg albumin proteins incubated at 37 degC for 20 mins and then heated to 95 degC for 20 mins by UV-visible Spectrophotometry based protein denaturation method. A digest of the protocol: as §6

Molecules are shown by their SMILES. Active and inactive are the calls of the source. No cut-off for these calls is given here.

On to `Nc1ccc(-c2cn(Cc3cn(-c4ccccc4)nc3-c3ccccc3)nn2)cc1`, for which the MBC result with Salmonella paratyphi [1], in the test on Salmonella typhi [6] and in the test with Micrococcus luteus [10] was “inactive” each time. Moreover, the MIC entry in the test on Salmonella typhi [2], in the test on Micrococcus luteus [7] and in the test on Salmonella paratyphi [9] was “inactive” in each case. Moreover, the “diameter of the inhibition zone (DIZ)” value in the test with Micrococcus luteus [3], in the test on Salmonella paratyphi [4], in the test on Salmonella typhi [5] and with Staphylococcus aureus was “inactive” in each case. Besides, the inhibition entry in test [8] and in test [11] was “inactive” each time. Also, the IC50 result in test [12] is “Not Active”.
`COC(=O)c1nnn(Cc2cn(-c3ccc(C)cc3)nc2-c2ccccc2)c1C(=O)OC`: the MBC entry in the test on Salmonella paratyphi [1], with Salmonella typhi [6] and in the test on Micrococcus luteus [10] was “inactive” in each case. The MIC entry with Salmonella typhi [2], with Micrococcus luteus [7] and with Salmonella paratyphi [9] was “inactive” throughout. In addition, the “diameter of the inhibition zone (DIZ)” value with Micrococcus luteus [3], with Salmonella paratyphi [4], in the test with Salmonella typhi [5] and with Staphylococcus aureus was “inactive” each time. For the same molecule, the inhibition entry in [8] and in test [11] was “inactive” in each case. Moreover, the IC50 entry in test [12] was “Not Active”.
Regarding `COC(=O)c1nnn(Cc2cn(-c3ccccc3)nc2-c2ccc(Cl)cc2)c1C(=O)OC`, the MBC entry with Salmonella paratyphi [1], with Salmonella typhi [6] and in the test on Micrococcus luteus [10] was “inactive” throughout. Besides, the MIC entry in the test with Salmonella typhi [2], in the test on Micrococcus luteus [7] and in the test with Salmonella paratyphi [9] was “inactive” each time. In addition, the “diameter of the inhibition zone (DIZ)” value in the test on Micrococcus luteus [3], in the test on Salmonella paratyphi [4], in the test with Salmonella typhi [5] and in the test on Staphylococcus aureus was “inactive” in each case. The inhibition result in test [8] and in test [11] was “inactive” each time. In [12], the IC50 entry was “Not Active”.
With `Cc1ccc(-c2nn(-c3ccccc3)cc2Cn2cc(-c3ccccc3)nn2)cc1`, the MBC result in the test with Salmonella paratyphi [1], in the test on Salmonella typhi [6] and with Micrococcus luteus [10] was “inactive” throughout. For the same molecule, the MIC result with Salmonella typhi [2], with Micrococcus luteus [7] and in the test on Salmonella paratyphi [9] was “inactive” throughout. For the same molecule, the “diameter of the inhibition zone (DIZ)” value with Micrococcus luteus [3], in the test on Salmonella paratyphi [4], in the test with Salmonella typhi [5] and with Staphylococcus aureus was “inactive” each time. Further, the inhibition result in [8] and in test [11] was “inactive” each time. In addition, the IC50 entry in [12] is on record as “Not Active”.
For `COC(=O)c1nnn(Cc2cn(-c3ccc(Cl)cc3)nc2-c2ccccc2)c1C(=O)OC`, the MBC result in the test with Salmonella paratyphi [1], in the test with Salmonella typhi [6] and in the test on Micrococcus luteus [10] was “inactive” in each case. In addition, the MIC result with Salmonella typhi [2], with Micrococcus luteus [7] and with Salmonella paratyphi [9] was “inactive” in each case. Also, the “diameter of the inhibition zone (DIZ)” value in the test on Micrococcus luteus [3], in the test on Salmonella paratyphi [4], with Salmonella typhi [5] and with Staphylococcus aureus was “inactive” in each case. The inhibition entry in test [8] and in test [11] was “inactive” each time. The IC50 result in test [12] is given as “Not Active”.
As to `Brc1ccc(-c2cn(Cc3cn(-c4ccccc4)nc3-c3ccccc3)nn2)cc1`, the MBC result in the test with Salmonella paratyphi [1], in the test with Salmonella typhi [6] and in the test with Micrococcus luteus [10] was “inactive” in each case. Moreover, the MIC result in the test on Salmonella typhi [2], with Micrococcus luteus [7] and with Salmonella paratyphi [9] was “inactive” throughout. In addition, the “diameter of the inhibition zone (DIZ)” value in the test with Micrococcus luteus [3], with Salmonella paratyphi [4], in the test with Salmonella typhi [5] and in the test on Staphylococcus aureus was “inactive” each time. For the same molecule, the inhibition result in [8] and in [11] was “inactive” in each case. Also, the IC50 result in test [12] was “Not Active”.
`Clc1ccc(-c2nn(-c3ccccc3)cc2Cn2cc(-c3ccccc3)nn2)cc1`: the MBC entry in the test on Salmonella paratyphi [1], in the test with Salmonella typhi [6] and in the test with Micrococcus luteus [10] was “inactive” in each case. The MIC result with Salmonella typhi [2], with Micrococcus luteus [7] and in the test on Salmonella paratyphi [9] was “inactive” each time. In addition, the “diameter of the inhibition zone (DIZ)” value with Micrococcus luteus [3], with Salmonella paratyphi [4], with Salmonella typhi [5] and with Staphylococcus aureus was “inactive” in each case. Moreover, the inhibition entry in test [8] and in test [11] was “inactive” in each case. The IC50 result in test [12] is reported as “Not Active”.
Take `FC(F)(F)c1ccc(-c2cn(Cc3cn(-c4ccccc4)nc3-c3ccccc3)nn2)c(C(F)(F)F)c1`: the MBC entry in the test with Salmonella paratyphi [1], in the test with Salmonella typhi [6] and in the test on Micrococcus luteus [10] was “inactive” each time. Also, the MIC result with Salmonella typhi [2], with Micrococcus luteus [7] and in the test on Salmonella paratyphi [9] was “inactive” throughout. Further, the “diameter of the inhibition zone (DIZ)” value with Micrococcus luteus [3], with Salmonella paratyphi [4], in the test on Salmonella typhi [5] and in the test with Staphylococcus aureus was “inactive” throughout. The inhibition entry in test [8] and in [11] was “inactive” in each case. In addition, the IC50 result in [12] is reported as “Not Active”.
As for `Clc1ccc(-n2cc(Cn3cc(-c4ccccc4)nn3)c(-c3ccccc3)n2)cc1`, the MBC entry in the test on Salmonella paratyphi [1], with Salmonella typhi [6] and with Micrococcus luteus [10] was “inactive” throughout. Further, the MIC entry in the test on Salmonella typhi [2], in the test with Micrococcus luteus [7] and with Salmonella paratyphi [9] was “inactive” in each case. The “diameter of the inhibition zone (DIZ)” value in the test on Micrococcus luteus [3], with Salmonella paratyphi [4], in the test with Salmonella typhi [5] and in the test with Staphylococcus aureus was “inactive” each time. Besides, the inhibition result in [8] and in test [11] was “inactive” throughout. The IC50 result in test [12] is on record as “Not Active”.
Turning to `COc1ccc(-c2cn(Cc3cn(-c4ccccc4)nc3-c3ccccc3)nn2)c(C)c1`, the MBC result in the test on Salmonella paratyphi [1], in the test with Salmonella typhi [6] and in the test with Micrococcus luteus [10] was “inactive” each time. Besides, the MIC result in the test with Salmonella typhi [2], in the test with Micrococcus luteus [7] and with Salmonella paratyphi [9] was “inactive” throughout. The “diameter of the inhibition zone (DIZ)” value in the test with Micrococcus luteus [3], in the test with Salmonella paratyphi [4], in the test with Salmonella typhi [5] and in the test on Staphylococcus aureus was “inactive” in each case. For the same molecule, the inhibition result in [8] and in test [11] was “inactive” each time. The IC50 result in test [12] was “Not Active”.
